Results taken from ChEMBL document CHEMBL4190206, “Neoclerodane Diterpenoids from Reehal Fatima, Teucrium yemense” (J Nat Prod, 2017).
Calls of active or inactive are those of the source. No cut-off for these calls is given here.

Legend:
Staphylococcus aureus = test: Antimicrobial activity against Staphylococcus aureus assessed as inhibition of microbial growth at 0.03125 to 0.5 mg/ml measured every 20 mins for 24 hrs by spectrophotometry; assay type: functional, organism-based
How it was run: (§1)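 Broth microdilution: colony suspensions grown overnight at 37°C with shaking, standardised to McFarland 0.5, inoculated at final 5 × 10^5 cfu mL^-1 into nutrient broth holding serially diluted test solution. Rifampicin (61 µM) as control; untreated wells included. 37°C, 300 rpm shaking, OD600 read every 20 min over 24 h.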

Schistosoma mansoni [1] = test: Antischistosomal activity against schistosomula larval stage of Schistosoma mansoni assessed as effect on motility at 10 uM after 24 hrs; assay type: functional, organism-based
How it was run: (§2)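 24 h cultured, mechanically transformed S. mansoni schistosomula (~120/well) in Basch medium, exposed to compound at 10 µM final (DMSO stock 1.6 mM) in 384-well format; DMSO and auranofin controls, 16 wells each. Incubated 24 h, 37°C, 5% CO2, then high-content imaging scored motility and phenotype.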

HepG2 = test: Cytotoxicity against human HepG2 at <200 uM after 20 hrs by MTT assay; assay type: cell-based; details: hepg2, 20 h
How it was run: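 HepG2 seeded 2.0 × 10^4/well in modified BME with 10% FBS, L-Gln, non-essential amino acids and antibiotic/antimycotic; 24 h at 37°C, 5% CO2 before dosing at 100-0.01 µM final. After 20 h, MTT added for 4 h; formazan dissolved in DMSO:isopropanol (1:1), A570 read. 1% DMSO and 1% Triton X-100 controls; blank-corrected; three data sets.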

Escherichia coli [2] = test: Antimicrobial activity against Escherichia coli assessed as inhibition of microbial growth at 0.03125 to 0.5 mg/ml measured every 20 mins for 24 hrs by spectrophotometry; assay type: functional, organism-based; how it was run: as §1
[3] = tested on: Mycolicibacterium smegmatis; test: Antimicrobial activity against Mycobacterium smegmatis assessed as inhibition of microbial growth at 0.03125 to 0.5 mg/ml measured every 20 mins for 24 hrs by spectrophotometry; assay type: functional, organism-based; how it was run: as §1
Pseudomonas aeruginosa = test: Antimicrobial activity against Pseudomonas aeruginosa assessed as inhibition of microbial growth at 0.03125 to 0.5 mg/ml measured every 20 mins for 24 hrs by spectrophotometry; assay type: functional, organism-based; how it was run: as §1
Candida albicans = test: Antimicrobial activity against Candida albicans assessed as inhibition of microbial growth at 0.03125 to 0.5 mg/ml measured every 20 mins for 24 hrs by spectrophotometry; assay type: functional, organism-based; how it was run: as §1
Schistosoma mansoni [4] = test: Antischistosomal activity against schistosomula larval stage of Schistosoma mansoni assessed as effect on phenotype at 10 uM after 24 hrs; assay type: functional, organism-based; how it was run: as §2
Escherichia coli [5] = test: Growth stimulation of Escherichia coli at >100 uM measured every 20 mins for 24 hrs by spectrophotometry; assay type: organism-based
How it was run: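 E. coli in nutrient broth with serially diluted compound, final inoculum 5 × 10^5 cfu mL^-1. Incubated 37°C with 300 rpm shaking, OD600 read every 20 min for 24 h. Data given as OD600 percentage of no-drug control wells, mean ± error.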

For `C[C@@H]1C[C@@]2(O)OC[C@]3(O)[C@H]2[C@H](CC[C@@H]3O)[C@@]12C[C@@H](c1ccoc1)OC2=O`, the Activity (Staphylococcus aureus) was “inactive”, the Activity (Schistosoma mansoni [1]) was “inactive” and the Activity (HepG2) was “Non-Toxic”. The Activity (Escherichia coli [2]) was “inactive”, the Activity [3] was “inactive” and the Activity (Pseudomonas aeruginosa) was “inactive”. For the same molecule, the Activity (Candida albicans) was “inactive” and the Activity (Schistosoma mansoni [4]) was “inactive”.

In the case of `C[C@@H]1CC(=O)[C@@H]2[C@H](CC[C@H](O)[C@]2(O)COC(=O)c2ccc(O)cc2)[C@@]12C[C@@H](c1ccoc1)OC2=O`, the Activity (Staphylococcus aureus) is reported as “inactive”, the Activity (Schistosoma mansoni [1]) is reported as “inactive” and the Activity (HepG2) is reported as “Non-Toxic”. The Activity (Escherichia coli [2]) was “inactive”, the Activity [3] was “inactive” and the Activity (Pseudomonas aeruginosa) was “inactive”. The Activity (Candida albicans) was “inactive” and the Activity (Schistosoma mansoni [4]) was “inactive”.

With `C[C@@H]1C[C@@]2(O)OC[C@@]3(O)[C@@H](O)CC[C@@H]4[C@]1(CC(O)c1ccoc1)C(=O)OC[C@]423` (stereo partly drawn) the Activity (Staphylococcus aureus) was “inactive”, the Activity (Schistosoma mansoni [1]) was “inactive” and the Activity (HepG2) was “Non-Toxic”. For the same molecule, the Activity (Escherichia coli [2]) was “inactive”, the Activity [3] was “inactive” and the Activity (Pseudomonas aeruginosa) was “inactive”. The Activity (Candida albicans) was “inactive” and the Activity (Schistosoma mansoni [4]) was “inactive”.

`CC(=O)OC[C@]1(CCC2=CC(O)OC2=O)[C@H](C)C[C@H](O)[C@]2(COC(C)=O)[C@@H]1CC[C@H](O)[C@]21CO1` (stereo partly drawn) was tested, and the Activity (Staphylococcus aureus) was “inactive”, the Activity (Schistosoma mansoni [1]) was “inactive” and the Activity (HepG2) was “Non-Toxic”. The Activity (Escherichia coli [2]) was “inactive”, the Activity [3] was “inactive” and the Activity (Pseudomonas aeruginosa) was “inactive”. For the same molecule, the Activity (Candida albicans) was “inactive”, the Activity (Escherichia coli [5]) was “Dose-dependent effect” and the Activity (Schistosoma mansoni [4]) was “inactive”.

In the case of `C[C@@H]1C[C@H](O)[C@]23CO[C@](O)(CC[C@@H]2[C@@]12C[C@@H](c1ccoc1)OC2=O)[C@@H]3CO`, the Activity (Staphylococcus aureus) is reported as “inactive”, the Activity (Schistosoma mansoni [1]) is reported as “inactive” and the Activity (HepG2) is reported as “Non-Toxic”. The Activity (Escherichia coli [2]) was “inactive”, the Activity [3] was “inactive” and the Activity (Pseudomonas aeruginosa) was “inactive”. For the same molecule, the Activity (Candida albicans) was “inactive” and the Activity (Schistosoma mansoni [4]) was “inactive”.

For `CC(=O)OC[C@@]12[C@@H]3CC[C@H](O)[C@]1(O)CO[C@]2(O)C[C@@H](C)[C@]31C[C@@H](c2ccoc2)OC1=O`, the Activity (Staphylococcus aureus) was “inactive”, the Activity (Schistosoma mansoni [1]) was “inactive” and the Activity (HepG2) was “Non-Toxic”. The Activity (Escherichia coli [2]) was “inactive”, the Activity [3] was “inactive” and the Activity (Pseudomonas aeruginosa) was “inactive”. The Activity (Candida albicans) was “inactive” and the Activity (Schistosoma mansoni [4]) was “inactive”.

`CC(=O)OC[C@]1(CC(O)c2ccoc2)[C@H](C)C[C@H](O)[C@]2(COC(C)=O)[C@@H]1CC[C@H](O)[C@]21CO1` (stereo partly drawn) was tested, and the Activity (Staphylococcus aureus) was “inactive”, the Activity (Schistosoma mansoni [1]) was “inactive” and the Activity (HepG2) was “Non-Toxic”. For the same molecule, the Activity (Escherichia coli [2]) was “inactive”, the Activity [3] was “inactive” and the Activity (Pseudomonas aeruginosa) was “inactive”. The Activity (Candida albicans) was “inactive”, the Activity (Escherichia coli [5]) was “Dose-dependent effect” and the Activity (Schistosoma mansoni [4]) was “inactive”.
